Zone of inhibition, MIC and logP data for 11 molecules are collected here from ChEMBL document CHEMBL1155323, “Synthesis, characterization and antibacterial activity of 2-[1-(5-chloro-2-methoxy-phenyl)-5-methyl-1H-pyrazol-4-yl]-5-(substituted-phenyl)-[1,3,4]oxadiazoles” (Eur J Med Chem, 2009).

Series [1] relates to Bacillus subtilis. Nature of the series: Antibacterial activity against Bacillus subtilis ATCC 6633 at 100 ug/ml after 24 hrs by agar cup plate method. It is filed as functional. The note with it: ATCC 6633, 24 h, read-out: IZ. In short, it runs like this:
(§1)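 Agar well (bore) diffusion on inoculated nutrient agar with recultured organisms. Test samples prepared in 20% water in DMSO at 100 µg/mL and placed in bores. Plates incubated at 37 °C for 24 h, then the inhibition zone around each bore measured. Controls: inoculum only, and DMSO only.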

Series [2] relates to Klebsiella pneumoniae. Nature of the series: Antibacterial activity against Klebsiella pneumoniae ATCC 11298 after 24 hrs by microtitration method. It is filed as functional. The note with it: ATCC 11298, 24 h. In short, it runs like this:
(§2)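 Strains grown in Luria broth (1% tryptone, 0.5% yeast extract, 0.5% NaCl), pH 7.2, at 37 °C for 24 h. Mid-log cells read at 540 nm and diluted to OD 0.004 (5×10^5 CFU/mL), then dispensed into microplate wells. Graded concentrations (0.2–500 µg/mL) in 20% water in DMSO added; incubated 37 °C, 24 h.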

A short description of series [3]: Octanol-water partition coefficient, log P by shake flask method. It is filed as physicochemical.
The test system of series [4] is Staphylococcus aureus. Nature of the series: Antibacterial activity against Staphylococcus aureus ATCC 6538P after 24 hrs by microtitration method. The series is classed as functional. In short, it runs like this: as §2
The subject of series [5] is Staphylococcus aureus. Nature of the series: Antibacterial activity against Staphylococcus aureus ATCC 6538P at 100 ug/ml after 24 hrs by agar cup plate method. The series is classed as functional. The following applies: read-out: IZ. In outline: as §1
The test system of series [6] is Bacillus subtilis. Nature of the series: Antibacterial activity against Bacillus subtilis ATCC 6633 after 24 hrs by microtitration method. It is filed as functional. The note with it: ATCC 6633, 24 h. In outline:
as §2

Series [7] relates to Escherichia coli. Nature of the series: Antibacterial activity against Escherichia coli ATCC 8739 at 100 ug/ml after 24 hrs by agar cup plate method. The series is classed as functional. The following applies: ATCC 8739, 24 h, read-out: IZ. In outline: as §1
Series [8] has as its system Escherichia coli. Nature of the series: Antibacterial activity against Escherichia coli ATCC 8739 after 24 hrs by microtitration method. It is filed as functional. The following applies: ATCC 8739, 24 h. In outline: as §2
Series [9] has as its system Klebsiella pneumoniae. Nature of the series: Antibacterial activity against Klebsiella pneumoniae ATCC 11298 at 100 ug/ml after 24 hrs by agar cup plate method. It is filed as functional. The note with it: ATCC 11298, 24 h, read-out: IZ. In outline:
as §1

≈ marks a conversion by molar mass, not a printed value.

Regarding `COc1ccc(Cl)cc1-n1ncc(-c2nnc(-c3ccc(Cl)cc3)o2)c1C`, the zone of inhibition at 100 µg/mL amounted to 15 mm with Bacillus subtilis [1], 18 mm in the series with Staphylococcus aureus [5], 14 mm in the series on Escherichia coli [7] and 13 mm in the series with Klebsiella pneumoniae [9]. Also, the minimum inhibitory concentration (MIC) is 41 µg/mL (≈ 102 µM) against Klebsiella pneumoniae [2], 30.6 µg/mL (≈ 76.3 µM) against Staphylococcus aureus [4], 39.6 µg/mL (≈ 98.7 µM) in the series with Bacillus subtilis [6] and 40 µg/mL (≈ 99.7 µM) with Escherichia coli [8]. The molecule also registered a logP in series [3] of 4.51.
For the molecule `COc1ccc(Cl)cc1-n1ncc(-c2nnc(-c3ccc(F)cc3)o2)c1C`, the zone of inhibition at 100 µg/mL was 25 mm in the series on Bacillus subtilis [1], 20 mm in the series on Staphylococcus aureus [5], 21 mm in the series with Escherichia coli [7] and 19 mm in the series with Klebsiella pneumoniae [9]. Besides, the MIC amounted to 30 µg/mL (≈ 78 µM) in the series on Klebsiella pneumoniae [2], 29.8 µg/mL (≈ 77.4 µM) in the series on Staphylococcus aureus [4], 22.4 µg/mL (≈ 58.2 µM) against Bacillus subtilis [6] and 29.6 µg/mL (≈ 76.9 µM) with Escherichia coli [8]. Further, in series [3], the lipophilicity (logP) worked out at 4.26.
Regarding `COc1ccc(Cl)cc1-n1ncc(-c2nnc(-c3ccc(Cl)c(Cl)c3)o2)c1C`, the zone of inhibition at 100 µg/mL in the series on Bacillus subtilis [1] was 19 mm; in the series on Staphylococcus aureus [5] it was 20 mm; with Escherichia coli [7], 27 mm; with Klebsiella pneumoniae [9] it was 15 mm. Also, the minimum inhibitory concentration (MIC) in the series on Klebsiella pneumoniae [2] amounted to 39.6 µg/mL (≈ 90.9 µM); with Staphylococcus aureus [4], 29.8 µg/mL (≈ 68.4 µM); against Bacillus subtilis [6], 30 µg/mL (≈ 68.9 µM); with Escherichia coli [8], 21.5 µg/mL (≈ 49.3 µM). The molecule further displayed a log partition coefficient (logP) in series [3] of 5.57.
`COc1ccc(Cl)cc1-n1ncc(-c2nnc(-c3ccc(C)c([N+](=O)[O-])c3)o2)c1C`: the zone of inhibition at 100 µg/mL in the series on Bacillus subtilis [1] was found to be 15 mm; with Staphylococcus aureus [5], 14 mm; in the series with Escherichia coli [7], 17 mm; in the series with Klebsiella pneumoniae [9], 12 mm. For the same molecule, the MIC against Klebsiella pneumoniae [2] is 42 µg/mL (≈ 98.6 µM); against Staphylococcus aureus [4], 40.6 µg/mL (≈ 95.3 µM); in the series on Bacillus subtilis [6], 39.6 µg/mL (≈ 93 µM); against Escherichia coli [8], 30.8 µg/mL (≈ 72.3 µM). In addition, in [3], the logP is 6.42.
For the molecule `COc1ccc(Cl)cc1-n1ncc(-c2nnc(-c3ccc(Br)c(C)c3)o2)c1C`, the zone of inhibition at 100 µg/mL in the series on Bacillus subtilis [1] came to 15 mm; in the series with Staphylococcus aureus [5] it was 15 mm; in the series with Escherichia coli [7], 17 mm; in the series on Klebsiella pneumoniae [9] it was 14 mm. Besides, the MIC against Klebsiella pneumoniae [2] was 40 µg/mL (≈ 87 µM); in the series on Staphylococcus aureus [4], 39.8 µg/mL (≈ 86.6 µM); against Bacillus subtilis [6], 39.8 µg/mL (≈ 86.6 µM); in the series on Escherichia coli [8] it was 30.8 µg/mL (≈ 67 µM). The log partition coefficient (logP) in series [3] came out at 5.2.
In the case of `COc1ccc(Cl)cc1-n1ncc(-c2nnc(-c3cc(Cl)cc(Cl)c3)o2)c1C`, the zone of inhibition at 100 µg/mL in the series on Bacillus subtilis [1] amounted to 15 mm; in the series on Staphylococcus aureus [5] it was 13 mm; with Escherichia coli [7], 25 mm; in the series with Klebsiella pneumoniae [9], 21 mm. The MIC was 29.6 µg/mL (≈ 67.9 µM) against Klebsiella pneumoniae [2], 41 µg/mL (≈ 94.1 µM) against Staphylococcus aureus [4], 31.8 µg/mL (≈ 73 µM) against Bacillus subtilis [6] and 22.4 µg/mL (≈ 51.4 µM) with Escherichia coli [8]. Moreover, the logP in [3] came to 5.61.
Turning to `COc1ccc(Cl)cc1-n1ncc(-c2nnc(-c3ccc(Br)cc3)o2)c1C`, the zone of inhibition at 100 µg/mL came to 14 mm in the series on Bacillus subtilis [1], 19 mm with Staphylococcus aureus [5], 15 mm in the series on Escherichia coli [7] and 13 mm with Klebsiella pneumoniae [9]. Further, the minimal inhibitory concentration (MIC) against Klebsiella pneumoniae [2] is 41.6 µg/mL (≈ 93.3 µM); against Staphylococcus aureus [4], 30 µg/mL (≈ 67.3 µM); against Bacillus subtilis [6] it was 40.6 µg/mL (≈ 91.1 µM); with Escherichia coli [8], 39.8 µg/mL (≈ 89.3 µM). For the same molecule, the logP in series [3] was 4.88.
Turning to `COc1ccc(Cl)cc1-n1ncc(-c2nnc(-c3ccccc3)o2)c1C`, the zone of inhibition at 100 µg/mL is 20 mm in the series with Bacillus subtilis [1], 15 mm with Staphylococcus aureus [5], 14 mm in the series with Escherichia coli [7] and 14 mm in the series on Klebsiella pneumoniae [9]. Besides, the MIC in the series with Klebsiella pneumoniae [2] came out at 40.6 µg/mL (≈ 111 µM); against Staphylococcus aureus [4] it was 39.8 µg/mL (≈ 109 µM); in the series on Bacillus subtilis [6], 29.8 µg/mL (≈ 81.2 µM); against Escherichia coli [8], 40.6 µg/mL (≈ 111 µM). The same molecule showed a logP in [3] of 4.32.
For the molecule `COc1ccc(Cl)cc1-n1ncc(-c2nnc(-c3cccc(F)c3)o2)c1C`, the zone of inhibition at 100 µg/mL was 19 mm with Bacillus subtilis [1], 27 mm in the series with Staphylococcus aureus [5], 18 mm with Escherichia coli [7] and 20 mm in the series with Klebsiella pneumoniae [9]. Further, the minimal inhibitory concentration (MIC) in the series with Klebsiella pneumoniae [2] is 29.8 µg/mL (≈ 77.4 µM); against Staphylococcus aureus [4], 21.5 µg/mL (≈ 55.9 µM); in the series on Bacillus subtilis [6], 30 µg/mL (≈ 78 µM); in the series on Escherichia coli [8], 30.6 µg/mL (≈ 79.5 µM). This molecule also showed a lipophilicity (logP) in series [3] of 4.28.
For the molecule `COc1ccc(Cl)cc1-n1ncc(-c2nnc(-c3ccc(C)c(Br)c3)o2)c1C`, the zone of inhibition at 100 µg/mL in the series with Bacillus subtilis [1] worked out at 15 mm; in the series on Staphylococcus aureus [5], 20 mm; in the series on Escherichia coli [7], 14 mm; in the series with Klebsiella pneumoniae [9], 15 mm. Further, the minimum inhibitory concentration (MIC) with Klebsiella pneumoniae [2] came to 39 µg/mL (≈ 84.8 µM); in the series with Staphylococcus aureus [4], 29.8 µg/mL (≈ 64.8 µM); in the series with Bacillus subtilis [6] it was 39.6 µg/mL (≈ 86.1 µM); in the series with Escherichia coli [8], 40.6 µg/mL (≈ 88.3 µM). The lipophilicity (logP) in series [3] amounted to 5.19.
Take `CC1(C)S[C@@H]2[C@H](NC(=O)[C@H](N)c3ccccc3)C(=O)N2[C@H]1C(=O)O` [AMPICILLIN]: the zone of inhibition at 100 µg/mL in the series on Bacillus subtilis [1] is 32 mm; in the series with Staphylococcus aureus [5] it was 31 mm; in the series with Escherichia coli [7], 30 mm; with Klebsiella pneumoniae [9] it was 30 mm. In addition, the minimal inhibitory concentration (MIC) came to 4 µg/mL (≈ 11.4 µM) against Klebsiella pneumoniae [2], 3.36 µg/mL (≈ 9.62 µM) against Staphylococcus aureus [4], 3.28 µg/mL (≈ 9.39 µM) with Bacillus subtilis [6] and 3.88 µg/mL (≈ 11.1 µM) against Escherichia coli [8].

Broadly, the MIC is the least concentration at which growth counts as inhibited. Higher therefore signals a less susceptible organism. Usually logP stands for the decadic logarithm of the partition coefficient of the neutral form, usually between octanol and water. A high value points to higher lipophilicity.
